# Source: ChEMBL document CHEMBL4138193, “Novel indole and triazole based hybrid molecules exhibit potent anti-adipogenic and antidyslipidemic activity by activating Wnt3a/β-catenin pathway” (Eur J Med Chem, 2018)
# Calls of active or inactive are those of the source. The calls are words filed in the database; no cut-off is given here.
# Legend:
# [1] = system: 3T3-L1; experiment: Anti-adipogenic activity in mouse differentiated 3T3L1 cells assessed as inhibition of adipogenesis at 20 uM after 20 mins by Oil Red O staining based assay; format: functional
# Procedure, shortened: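 3T3-L1 preadipocytes given 20 µM compound with differentiation media. Oil red O stain (20 min) extracted, absorbance at 492 nm measured against MDI+ control, n=3, mean ± SD, Student t test.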
# [2] = system: Syrian golden hamster; experiment: Induction of reverse cholestrol transport in high fat diet-induced dyslipidemia Syrian Golden hamster model assessed as reduction in eWAT to body weight ratio at 100 mg/kg, po administered for 1 week; format: functional, organism-based; conditions: Mesocricetus auratus
# Procedure, shortened: (§1)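 Male Syrian Golden hamsters on 45% kCal HFD, dosed 100 mg/kg p.o. in 0.5% NaCMC for one week, 4 per group. Food intake and body weight recorded daily. At the end, animals were saline-perfused and liver and eWAT were excised and weighed. Paraffin sections stained with H&E and imaged at 20x.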
# [3] = system: 3T3-L1; experiment: Anti-adipogenic activity in mouse 3T3L1 cells assessed as reduction in lipid accumulation at early differentiation stage at 20 uM measured up to 3 days by Oil Red O absorbance method; format: functional, cell-based
# Procedure, shortened: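 3T3-L1 or C3H10T1/2 cells given 20 µM compound with differentiation media for different time periods. Oil red O stain extracted from accumulated lipid with isopropanol and absorbance read at 492 nm. n=3, mean ± SD, Student t test against MDI+ group.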
# [4] = system: Syrian golden hamster; experiment: Induction of reverse cholestrol transport in high fat diet-induced dyslipidemia Syrian Golden hamster model assessed as increase in LXR1alpha mRNA expression in liver at 100 mg/kg, po administered for 1 week by qRT-PCR analysis; format: functional, organism-based; conditions: Mesocricetus auratus
# [5] = species: Mus musculus; experiment: Activation of Wnt3a/beta-catenin in differentiated mouse 3T3L1 cells assessed as upregulation of phosphorylated LRP6 expression at 20 uM after 16 to 24 hrs by Western blot analysis
# Procedure, shortened: (§2)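 3T3-L1 preadipocytes grown to confluence in high-glucose DMEM/10% FBS, then given differentiation media (0.5 mM IBMX, 5 µg/ml insulin, 250 nM dexamethasone) with or without 20 µM compound. Protein isolated at set time points, lysed with protease/phosphatase inhibitors, BCA-quantified, resolved by 8–12% SDS-PAGE, immunoblotted with ECL detection. β-actin loading control, densitometry normalized to actin, n=3.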
# [6] = system: Syrian golden hamster; experiment: Induction of reverse cholestrol transport in high fat diet-induced dyslipidemia Syrian Golden hamster model assessed as increase in HNF1alpha mRNA expression in liver at 100 mg/kg, po administered for 1 week by qRT-PCR analysis; format: functional, organism-based; conditions: Mesocricetus auratus
# [7] = system: Syrian golden hamster; experiment: Induction of reverse cholestrol transport in high fat diet-induced dyslipidemia Syrian Golden hamster model assessed as increase in SCARB1 mRNA expression in liver at 100 mg/kg, po administered for 1 week by qRT-PCR analysis; format: functional, organism-based; conditions: Mesocricetus auratus
# [8] = system: Syrian golden hamster; experiment: Anti-atherosclerotic activity in high fat diet-induced dyslipidemia Syrian Golden hamster model assessed as reduction in atherogenic index by measuring serum triglycerides to HDL ratio at 100 mg/kg, po administered for 1 week followed by overnight fasting post last dose by clinical bio-analyzer analysis; format: functional, organism-based; conditions: Mesocricetus auratus
# Procedure, shortened: (§3)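 Male Syrian golden hamsters (8–10 wk, 100–120 g), 4 per group, given 45% kcal HFD for 4 days, then 100 mg/kg p.o. in 0.5% NaCMC daily for one week alongside HFD. Blood taken from retro-orbital plexus after overnight fast. TG, HDL, LDL, ALT, AST measured on a clinical bio-analyzer and NEFA by kit. Mean ± SEM, one-way ANOVA with Bonferroni.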
# [9] = system: Syrian golden hamster; experiment: Anti-dyslipidemic activity in high fat diet-induced dyslipidemia Syrian Golden hamster model assessed as reduction in serum total cholesterol levels at 100 mg/kg, po administered for 1 week followed by overnight fasting post last dose by clinical bio-analyzer analysis; format: functional, organism-based; conditions: Mesocricetus auratus
# Procedure, shortened: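 Male Syrian Golden hamsters (8-10 weeks, 100-120 g), 4 per group, given 45% kCal high fat diet for 4 days, then HFD plus oral dosing in 0.5% w/v NaCMC for one week. After an overnight fast, blood was taken from the retro-orbital plexus under anesthesia and serum was analysed on a clinical bio-analyzer. Mean ± SEM; one-way ANOVA with Bonferroni post-test.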
# [10] = species: Mus musculus; experiment: Activation of Wnt3a/beta-catenin in mouse 3T3L1 cells assessed as down-regulation of C/EBPalpha mRNA expression at 20 uM by qRT-PCR analysis; format: cell-based
# Procedure, shortened: (§4)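 3T3-L1 cells differentiated with IBMX/dexamethasone/insulin media with or without 20 µM compound over the differentiation period. RNA extracted with TRIZOL, 500 ng reverse-transcribed to cDNA, then quantitative real-time PCR. Three independent experiments run in triplicate, mean ± SD, one-way ANOVA with Bonferroni posttest.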
# [11] = system: Syrian golden hamster; experiment: Anti-dyslipidemic activity in high fat diet-induced dyslipidemia Syrian Golden hamster model assessed as decrease in serum AST levels at 100 mg/kg, po administered for 1 week followed by overnight fasting post last dose by clinical bio-analyzer analysis; format: functional, organism-based; conditions: Mesocricetus auratus; procedure, shortened: as §3
# [12] = system: 3T3-L1; experiment: Anti-adipogenic activity in mouse 3T3L1 cells assessed as inhibition of adipogenesis after 20 mins by Oil Red O staining based assay; format: functional, cell-based; conditions: 3T3-L1, 20 min
# Procedure, shortened: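 3T3-L1 preadipocytes differentiated with compound at 0.1, 1, 3, 10, 30, 100 and 300 µM. Oil red O absorbance read at 492 nm, concentrations log-transformed and fitted by non-linear regression to give IC50. Two to three independent experiments, mean ± SEM.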
# [13] = system: Syrian golden hamster; experiment: Induction of reverse cholestrol transport in high fat diet-induced dyslipidemia Syrian Golden hamster model assessed as reduction in adipocyte hypertrophy at 100 mg/kg, po administered for 1 week by H and E staining based assay; format: functional, organism-based; conditions: Mesocricetus auratus; procedure, shortened: as §1
# [14] = species: Mus musculus; experiment: Activation of Wnt3a/beta-catenin in mouse 3T3L1 cells assessed as increase in BMP2 mRNA expression at 20 uM by qRT-PCR analysis; format: cell-based; procedure, shortened: as §4
# [15] = species: Mus musculus; experiment: Activation of Wnt3a/beta-catenin in differentiated mouse 3T3L1 cells assessed as upregulation of phosphorylated beta-catenin expression at 20 uM after 16 to 24 hrs by Western blot analysis; procedure, shortened: as §2
# [16] = species: Mus musculus; experiment: Activation of Wnt3a/beta-catenin in mouse 3T3L1 cells assessed as increase in SIRT1 mRNA expression at 20 uM by qRT-PCR analysis; format: cell-based; procedure, shortened: as §4
# [17] = system: C3H 10T1/2; experiment: Anti-adipogenic activity in mouse differentiated C3H10T1/2 cells assessed as reduction in lipid accumulation at 5 to 20 uM after 20 mins by Oil Red O absorbance method; format: functional, cell-based
# Procedure, shortened: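 C3H10T1/2 or human MSC differentiated with IBMX/insulin/dexamethasone media containing 5, 10 or 20 µM compound. Cells stained with Oil red O (0.36% in 60% isopropanol, 20 min), dye extracted with isopropanol, absorbance read at 492 nm. n=3, mean ± SD, Student t test against MDI group.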
# [18] = species: Mus musculus; experiment: Activation of Wnt3a/beta-catenin in differentiated mouse 3T3L1 cells assessed as down-regulation of FAS protein expression at 20 uM after 16 to 24 hrs by Western blot analysis; procedure, shortened: as §2
# [19] = system: 3T3-L1; experiment: Anti-adipogenic activity in mouse 3T3L1 cells assessed as reduction in lipid accumulation at early differentiation stage at 20 uM measured up to 3 days by Oil Red O staining based leica microscopy; format: functional, cell-based
# Procedure, shortened: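 3T3-L1 or C3H10T1/2 cells given 20 µM compound in differentiation media for varied time periods, then stained with Oil red O. Imaged by microscopy at 10x, representative of three independent experiments.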
smiles,measurement,setting,value
Cc1ccc(S(=O)(=O)N(Cc2cn(Cc3cccc(F)c3F)nn2)Cc2cn(S(=O)(=O)c3ccc(C)cc3)c3ccccc23)cc1,inhibition at 20 µM,[1],71.5%
same,Activity,[2],Active
same,Activity,[3],Active
same,Activity,[4],Active
same,Activity,[5],Active
same,Activity,[6],Active
same,Activity,[7],Active
same,Activity,[8],Active
same,Activity,[9],Active
same,Activity,[10],Active
same,Activity,[11],Active
same,IC50,[12],1700 nM
same,Activity,[13],Active
same,Activity,[14],Active
same,Activity,[15],Active
same,Activity,[16],Active
same,Activity,[17],Active
same,Activity,[18],Active
same,Activity,[19],Active
